Measurements reported in ChEMBL document CHEMBL1123485, “A lymphotropic prodrug of L-dopa: synthesis, pharmacological properties, and pharmacokinetic behavior of 1,3-dihexadecanoyl-2-[(S)-2-amino-3-(3,4-dihydroxyphenyl)prop anoyl] propane-1,2,3-triol” (J Med Chem, 1986).
Values joined by “and” are separate entries in the source; they are usually repeats but may differ in a detail not shown here. Identical values can stand only once.

Columns and labels:
[1] = Peak plasma concentration expresses the ability of compound for the release of dopamine in the plasma of monkey after oral administration of 0.5 mmol/kg; conditions: simiiformes, in vivo
Rattus norvegicus [2] = assay: Peak plasma concentration expresses the ability of compound for the release of L-Dopa in the plasma of rat after oral administration of 0.5 mmol/kg; conditions: in vivo
Mus musculus [3] = assay: Peak plasma concentration expresses the ability of compound for the release of L-Dopa in the plasma of mouse after oral administration of 0.5 mmol/kg; conditions: in vivo
[4] = Time of maximum L-Dopa plasma concentration was measured in mouse ofter oral administration of the compound; conditions: in vivo
[5] = Peak plasma concentration expresses the ability of compound for the release of L-Dopa in the plasma of monkey after oral administration of 0.5 mmol/kg; conditions: simiiformes, in vivo
[6] = Time of maximum L-Dopa plasma concentration was measured in monkey ofter oral administration of the compound; assay type: ADME, organism-based; conditions: simiiformes, in vivo
Procedure, shortened: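 A single male Cynomolgus monkey (2.7 kg) was fasted 12 h and given 0.5 mmol/kg orally. Blood was drawn from the femoral vein, and plasma L-Dopa and dopamine were assayed by HPLC with fluorometric detection. Cmax is the peak plasma concentration (nmol/mL); tmax is the time of that peak (min).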

Rattus norvegicus [7] = assay: Time of maximum L-Dopa plasma concentration was measured in rat ofter oral administration of the compound; assay type: ADME, organism-based; conditions: in vivo
Procedure, shortened: (§1)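 Overnight-fasted male Wistar rats (230–250 g), five per compound, received 0.5 mmol/kg orally. Tail-vessel blood was sampled at 10, 20 and 30 min and 1–6 h. Plasma was deproteinized with perchloric acid and centrifuged, then L-Dopa and dopamine were measured by reversed-phase HPLC with fluorometric detection, quantified by peak area. Cmax (nmol/mL) and tmax (min) were taken from the mean curves.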

Rattus norvegicus [8] = assay: Peak plasma concentration expresses the ability of compound for the release of dopamine in the plasma of rat after oral administration of 0.5 mmol/kg; conditions: in vivo
Mus musculus [9] = assay: Peak plasma concentration expresses the ability of compound for the release of dopamine in the plasma of mouse after oral administration of […]; assay type: ADME, organism-based; set-up: route oral; conditions: in vivo
Procedure, shortened: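 Male NMRI mice (20–25 g), five per time point and compound, received 0.5 mmol/kg orally. They were decapitated at 10, 20 and 30 min and 1–6 h. Blood was collected, deproteinized with perchloric acid and assayed for L-Dopa and dopamine by HPLC with fluorometric detection. Cmax is given in nmol/mL and tmax in min.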

Rattus norvegicus [10] = assay: Time of maximum dopamine plasma concentration was measured in rat ofter oral administration of the compound; assay type: ADME, organism-based; conditions: in vivo
Procedure, shortened: as §1

| Cmax [1] [nM ml-1] | Cmax (Rattus norvegicus [2]) [nM ml-1] | Cmax (Mus musculus [3]) [nM ml-1] | T max [4] [h] | Cmax [5] [nM ml-1] | T max [6] [h] | T max (Rattus norvegicus [7]) [h] | Cmax (Rattus norvegicus [8]) [nM ml-1] | Cmax (Mus musculus [9]) | T max (Rattus norvegicus [10]) | Compound |
| --- | --- | --- | --- | --- | --- | --- | --- | --- | --- | --- |
| 8.1 | 16.2 | 1.12 | 0.5 | 9.5 | – | – | – | – | – | N[C@@H](Cc1ccc(O)c(O)c1)C(=O)O [LEVODOPA] |
| 6.1 | 24.6 | – | 2 | 18.3 | 1.83 | 3 | 17.1 | 1.6 nM ml-1 and 3.54 nM ml-1 | 4 h and 2.5 h | CCCCCCCCCCCCCCCC(=O)OCC(COC(=O)CCCCCCCCCCCCCCC)OC(=O)C(N)Cc1ccc(O)c(O)c1 (centres undefined) |
